Data published in ChEMBL document CHEMBL1121432, “Tricyclics with analgesic and antidepressant activity. 1. [[(Alkylamino)ethyl]thio]dibenz[b,f]oxepins and 10,11-dihydro derivatives” (1980).

Columns and labels:
Format in all cases: functional
Mus musculus [1] = experiment: Anticonvulsant activity to prevent pentamethylenetetrazole (MTZ) induced lethality in mice after oral administration
Mus musculus [2] = experiment: Delay in response to noxious heat stimuli in mice by tail flick method after subcutaneous administration; details: sc
Mus musculus [3] = experiment: Analgesic activity for the inhibition of phenylquinone induced writhing (PQW) after subcutaneous administration to mice; details: sc
Mus musculus [4] = experiment: Tested for antipsychotic activity to prevent amphetamine induced lethality in mice after intraperitoneal administration; details: ip
Method in brief: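 Male CD-1 mice in groups of ten, 18-28 g, dosed ip; controls got distilled water-Tween 80. d-Amphetamine sulfate 21 mg/kg sc 60 min later, then aggregated five per wire cage at 80-84 °F. Dead mice replaced by marked untreated mice every 15 min. Deaths counted at 5 h post-amphetamine.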

Mus musculus [5] = experiment: Antipsychotic activity to prevent amphetamine induced lethality in mice after oral administration
Method in brief: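 Male CD-1 mice in groups of ten, 18-28 g, dosed orally; controls got distilled water-Tween 80. d-Amphetamine sulfate 21 mg/kg sc 60 min post-drug, then aggregated five per wire cage at 80-84 °F. Dead mice replaced by marked untreated mice every 15 min. Deaths counted at 5 h post-amphetamine.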

Mus musculus [6] = experiment: Antidepressant activity to prevent tetrabenazine induced ptosis (TBZ) in mice after intraperitoneal administration; details: ip
Mus musculus [7] = experiment: Tested for analgesic activity for the inhibition of phenylquinone induced writhing (PQW) after oral administration to mice

Row | SMILES | ED50 (Mus musculus [1]) [mg/kg] | ED50 (Mus musculus [2]) [mg/kg] | ED50 (Mus musculus [3]) [mg/kg] | ED50 (Mus musculus [4]) [mg/kg] | ED50 (Mus musculus [5]) [mg/kg] | ED50 (Mus musculus [6]) [mg/kg] | ED50 (Mus musculus [7]) [mg/kg]
1 | C1=C(SCCN2CCOCC2)c2ccccc2Oc2ccccc21 | > 50 | > 25 | > 25 | – | – | – | –
2 | CNCCSC1=Cc2ccccc2Oc2ccccc21 | 50 | 11.6 | – | > 20 | – | – | –
3 | CC(C)=CCN1CC[C@]2(C)c3cc(O)ccc3C[C@H]1[C@H]2C [(+)-PENTAZOCINE] | > 25 | 14.6 | 2.4 | – | > 20 | – | –
4 | CN(C)CCSC1Cc2ccccc2Oc2ccc(Cl)cc21 (stereo not given) | 30 | > 25 | < 25 | – | – | – | –
5 | Br.CCN(CC)CCSC1Cc2ccccc2Oc2ccc(SC)cc21 (stereo not given) | > 50 | > 25 | 25 | – | > 20 | > 20 | –
6 | CNCCSC1=Cc2ccccc2Oc2ccc(F)cc21 [FLURADOLINE] | > 50 | 11.3 | – | – | > 50 | 0.32 | 24.7
7 | CN(C)CCSC1Cc2ccccc2Oc2ccc(F)cc21 (stereo not given) | 52.3 | 7.9 | – | – | > 20 | 2 | –
8 | CNCCSC1=Cc2ccccc2Oc2ccc(SC)cc21 | > 50 | > 25 | < 25 | – | > 20 | 6.1 | –
9 | Fc1ccc2c(c1)C(SCCNCC1CC1)Cc1ccccc1O2 (stereo not given) | > 50 | > 25 | 10.7 | – | > 20 | > 20 | –
10 | CNCCSC1=Cc2ccccc2Oc2ccc(Cl)cc21 | > 50 | > 25 | 16 | – | > 20 | 5.9 | –
11 | CNCCSC1Cc2ccccc2Oc2ccc(SC)cc21 (stereo not given) | 50 | > 25 | 6.4 | – | > 20 | 12.7 | –
12 | CNCCSC1Cc2ccccc2Oc2ccc(F)cc21 (stereo not given) | 31.6 | 5.1 | – | – | > 20 | 0.8 | –
13 | Br.CN1CCN(CCSC2Cc3ccccc3Oc3ccccc32)CC1 (stereo not given) | > 50 | > 25 | 6.3 | – | – | > 20 | –
14 | CN(C)CCSC1=Cc2ccccc2Oc2ccc(F)cc21 | > 50 | 23.9 | 10.3 | – | > 20 | – | –
15 | O=C(c1ccc(F)cc1)C1CCN(CCSC2Cc3ccccc3Oc3ccccc32)CC1 (stereo not given) | > 50 | > 25 | 10.9 | – | > 20 | > 20 | 9.5
16 | c1ccc(CCNCCSC2Cc3ccccc3Oc3ccccc32)cc1 (stereo not given) | > 50 | > 25 | 9.3 | – | 23 | > 20 | –
17 | C=CCNCCSC1Cc2ccccc2Oc2ccc(F)cc21 (stereo not given) | > 50 | > 25 | 10.6 | – | > 20 | 3.5 | –
18 | CSc1ccc2c(c1)C(SCCN(C)C)=Cc1ccccc1O2 | > 50 | 14.1 | 5.3 | – | > 20 | 9.4 | –
19 | CCN(C)CCSC1=Cc2ccccc2Oc2ccccc21 | > 50 | > 25 | 25 | – | – | 20 | –
20 | CCN(CC)CCSC1=Cc2ccccc2Oc2ccc(SC)cc21 | > 50 | > 25 | > 25 | – | > 20 | > 20 | –
21 | CCN(CC)CCSC1=Cc2ccccc2Oc2ccccc21 | > 50 | > 25 | 25 | – | > 20 | > 20 | –

Row | SMILES | ED50 (Mus musculus [1]) [mg/kg] | ED50 (Mus musculus [2]) [mg/kg] | ED50 (Mus musculus [3]) [mg/kg] | ED50 (Mus musculus [4]) [mg/kg] | ED50 (Mus musculus [5]) [mg/kg] | ED50 (Mus musculus [6]) [mg/kg] | ED50 (Mus musculus [7]) [mg/kg]
22 | c1ccc2c(c1)CC(SCCN1CCOCC1)c1ccccc1O2 (stereo not given) | > 50 | > 25 | < 25 | – | > 20 | > 20 | –
23 | CSc1ccc2c(c1)C(SCCN(C)C)Cc1ccccc1O2 (stereo not given) | > 50 | > 25 | 10.4 | – | > 20 | 16 | –
24 | CNCCSC1Cc2ccccc2Oc2ccc(Cl)cc21 (stereo not given) | < 50 | 22.4 | 5.3 | – | > 20 | 1.5 | 11.3
25 | C#CCN(C)CCSC1=Cc2ccccc2Oc2ccccc21 | > 50 | > 25 | 25 | – | – | 12.2 | –
26 | CN(C)CCSC1=Cc2ccccc2Oc2ccc(Cl)cc21 | > 50 | > 25 | > 25 | – | > 20 | > 20 | –
27 | CCN(CC)CCSC1Cc2ccccc2Oc2ccccc21 (stereo not given) | > 50 | > 25 | 6.9 | – | > 20 | > 20 | –
28 | CNCCSC1Cc2ccccc2Oc2ccccc21 (stereo not given) | 50 | 11.6 | 4.8 | – | > 20 | 0.9 | –
29 | Fc1ccc2c(c1)C(SCCNCCc1ccccc1)Cc1ccccc1O2 (stereo not given) | > 50 | > 25 | > 10 | – | > 20 | – | –
30 | CCNCCSC1Cc2ccccc2Oc2ccccc21 (stereo not given) | > 50 | > 25 | 6.6 | – | – | 20 | –
31 | CN(C)CCSC1=Cc2ccccc2Oc2ccccc21 | 50 | > 25 | 5.8 | – | > 20 | 8.4 | –
32 | C1=C(SCCNCCc2ccccc2)c2ccccc2Oc2ccccc21 | > 50 | > 25 | 13.6 | – | > 20 | > 20 | –
33 | CN1CC[C@]23c4c5ccc(O)c4O[C@H]2[C@@H](O)C=C[C@H]3[C@H]1C5 [MORPHINE] | > 25 | – | 0.36 | – | > 20 | 8.1 | –
34 | CSc1ccc2c(c1)C(SCCN(C(C)C)C(C)C)=Cc1ccccc1O2 | > 50 | > 25 | > 25 | – | – | 25 | –
35 | CN1C(=O)CN=C(c2ccccc2)c2cc(Cl)ccc21 [DIAZEPAM] | 1.4 | – | – | – | > 20 | – | –
36 | CN(C)CCCN1c2ccccc2CCc2ccccc21 [IMIPRAMINE] | 50 | > 25 | 11 | – | > 20 | 1.3 | –
37 | CN(C)CCSC1Cc2ccccc2Oc2ccccc21 (stereo not given) | 50 | > 25 | > 25 | – | > 20 | – | –
38 | CCN(C)CCSC1=Cc2ccccc2Oc2ccc(SC)cc21 | > 50 | > 25 | 25 | – | > 20 | – | –
39 | CN(C)CCCN1c2ccccc2Sc2ccc(Cl)cc21 [CHLORPROMAZINE] | > 50 | – | – | – | 2.8 | – | –
40 | CCN(CC)CCSC1Cc2ccccc2Oc2ccc(Cl)cc21 (stereo not given) | > 50 | > 25 | 14.8 | – | – | > 20 | –
41 | CN(CCSC1=Cc2ccccc2Oc2ccccc21)CC1CC1 | > 50 | > 25 | 6 | – | – | > 20 | –
